Measurements: ChEMBL document CHEMBL1144710, “epigenetic multiple ligands: mixed histone/protein methyltransferase, acetyltransferase, and class III deacetylase (sirtuin) inhibitors” (J Med Chem, 2008)
pIC50: −log10 of the molar value. Activity calls are given as the source filed them. Unless noted, no cut-off for these calls is given here.

Experiments:
[1] = tested on: U-937; test: Induction of cell cycle arrest in human U937 cells at 25 uM after 30 hrs; assay type: functional, cell-based
How it was run: (§1)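 U937 cells in RPMI with 10% fetal calf serum, HEPES and glutamine, kept at 200000 cells/mL; treated at 25 µM for 30 h, then the distribution across cell cycle phases was analysed.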

[2] = tested on: U-937; test: Induction of apoptosis in human U937 cells at 25 uM after 30 hrs; assay type: functional
How it was run: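 Apoptosis read as caspase 3 activation by FACS, in U937 cells (RPMI, 10% fetal calf serum, 200000 cells/mL) exposed to 25 µM for 30 h.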

[3] = tested on: U-937; test: Induction of granulocytic differentiation in human U937 cells assessed as CD11c expression at 5 uM after 30 hrs; assay type: functional
How it was run: (§2)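 U937 cells treated for 30 h, then stained with PE-conjugated CD11c (PE mouse IgG1 as control) for 30 min at 4 °C in the dark and resuspended in PBS with PI (0.25 µg/mL). Read-out is percent CD11c-positive/PI-negative cells, with dead PI-positive cells excluded. Coloured compounds limited the top dose to 5 µM or lower.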

[4] = tested on: U-937; test: Induction of granulocytic differentiation in human U937 cells assessed as CD11c expression at 25 uM after 30 hrs; assay type: functional; how it was run: as §2
[5] = tested on: U-937; test: Cell cycle arrest in human U937 cells assessed as accumulation at G1/G2 phase at 25 uM after 30 hrs; assay type: functional, cell-based; how it was run: as §1
[6] = tested on: U-937; test: Induction of granulocytic differentiation in human U937 cells assessed as CD11c expression at 1 uM after 30 hrs; assay type: functional; how it was run: as §2
[7] = target: RmtA (Emericella nidulans, UniProt Q5VLE3); test: Inhibition of Aspergillus nidulans RmtA
Chain of RmtA (Q5VLE3 whole entry, the tested form may be a part): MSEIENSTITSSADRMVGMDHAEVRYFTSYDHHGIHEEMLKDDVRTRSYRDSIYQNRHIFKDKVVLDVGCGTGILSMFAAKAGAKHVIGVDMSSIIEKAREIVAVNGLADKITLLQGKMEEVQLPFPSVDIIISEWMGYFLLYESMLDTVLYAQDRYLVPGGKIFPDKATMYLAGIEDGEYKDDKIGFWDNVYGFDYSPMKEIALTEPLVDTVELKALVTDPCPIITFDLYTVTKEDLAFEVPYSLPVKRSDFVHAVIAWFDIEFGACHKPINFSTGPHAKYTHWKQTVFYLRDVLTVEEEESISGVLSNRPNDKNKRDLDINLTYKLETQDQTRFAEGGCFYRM
How it was run: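 Enzyme was GST-RmtA fusion expressed in E. coli BL21 and glutathione-affinity purified (500 ng), preincubated with compound for 15 min at room temperature. Then 20 µg chicken erythrocyte core histones and 0.55 µCi [3H]AdoMet were added, 30 min at 30 °C. Stopped with 25% TCA, filtered, counted by liquid scintillation.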

[8] = target: Protein arginine N-methyltransferase 1 (Homo sapiens) (UniProt Q99873); test: Inhibition of human recombinant PRMT1 assessed as histone H4 methylation at 50 uM
Chain of Protein arginine N-methyltransferase 1 (Homo sapiens) (Q99873 whole entry, looked up): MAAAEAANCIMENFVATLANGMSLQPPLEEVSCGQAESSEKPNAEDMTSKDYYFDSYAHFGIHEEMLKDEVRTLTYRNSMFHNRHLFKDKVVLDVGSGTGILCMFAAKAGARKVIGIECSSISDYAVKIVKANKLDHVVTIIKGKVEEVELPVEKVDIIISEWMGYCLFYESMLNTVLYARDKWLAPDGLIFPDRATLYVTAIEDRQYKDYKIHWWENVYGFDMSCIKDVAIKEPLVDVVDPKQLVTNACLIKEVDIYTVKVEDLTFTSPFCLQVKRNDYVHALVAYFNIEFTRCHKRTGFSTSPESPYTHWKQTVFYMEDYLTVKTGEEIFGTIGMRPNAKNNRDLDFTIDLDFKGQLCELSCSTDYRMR

[9] = target: Protein arginine N-methyltransferase 1 (Homo sapiens) (UniProt Q99873); test: Inhibition of human recombinant PRMT1 assessed as nuclear ribonucleoprotein Npl3p methylation at 100 uM
How it was run: (§3)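 Recombinant enzymes (0.2 µg) with substrate (0.5 µg: Npl3p for PRMT1, PABP1 for CARM1, histone H3 for SET7), 0.5 µM [3H]AdoMet and 100 µM compound in PBS pH 7.4 with 3.3% v/v DMSO, 90 min at 30 °C. Products separated by 10% SDS-PAGE, transferred to PVDF, detected by fluorography on film overnight.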

[10] = target: T1, Histone-arginine methyltransferase CARM1 (Homo sapiens) (UniProt Q86X55); test: Inhibition of human recombinant CARM1 assessed as poly(A) binding protein 1 methylation at 100 uM; how it was run: as §3
T1 sequence (whole entry): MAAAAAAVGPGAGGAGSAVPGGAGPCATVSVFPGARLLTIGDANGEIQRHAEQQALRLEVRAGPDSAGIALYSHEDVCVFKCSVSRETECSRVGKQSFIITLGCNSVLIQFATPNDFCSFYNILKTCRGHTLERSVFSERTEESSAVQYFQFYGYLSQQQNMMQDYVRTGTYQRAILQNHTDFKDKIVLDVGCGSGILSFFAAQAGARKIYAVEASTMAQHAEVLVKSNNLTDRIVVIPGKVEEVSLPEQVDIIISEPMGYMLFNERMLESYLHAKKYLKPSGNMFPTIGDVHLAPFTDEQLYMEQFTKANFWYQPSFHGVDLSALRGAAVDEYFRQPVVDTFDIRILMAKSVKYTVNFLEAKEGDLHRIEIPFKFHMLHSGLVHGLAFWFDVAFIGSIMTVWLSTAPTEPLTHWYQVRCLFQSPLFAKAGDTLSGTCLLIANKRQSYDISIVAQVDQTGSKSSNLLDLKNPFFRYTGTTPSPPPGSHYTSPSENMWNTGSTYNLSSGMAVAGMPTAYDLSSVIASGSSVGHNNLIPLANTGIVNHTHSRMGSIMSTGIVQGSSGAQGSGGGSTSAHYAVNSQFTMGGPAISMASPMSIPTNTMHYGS

[11] = target: T2, Histone-lysine N-methyltransferase SETD7 (Homo sapiens) (UniProt Q8WTS6); test: Inhibition of human recombinant SET7 assessed as histone H3 protein methylation at 100 uM; how it was run: as §3
T2 sequence (whole entry): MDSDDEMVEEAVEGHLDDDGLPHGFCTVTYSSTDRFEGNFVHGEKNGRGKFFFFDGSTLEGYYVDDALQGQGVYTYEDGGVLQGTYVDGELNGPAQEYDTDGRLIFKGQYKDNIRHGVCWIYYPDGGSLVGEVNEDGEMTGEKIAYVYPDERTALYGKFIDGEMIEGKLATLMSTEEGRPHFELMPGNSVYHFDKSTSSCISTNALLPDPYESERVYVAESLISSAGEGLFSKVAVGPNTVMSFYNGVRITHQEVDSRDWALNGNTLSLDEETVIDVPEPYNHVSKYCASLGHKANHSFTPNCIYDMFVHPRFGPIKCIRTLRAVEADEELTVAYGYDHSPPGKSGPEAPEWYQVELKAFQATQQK

[12] = tested on: U-937; test: Inhibition of histone H3K4 methylation in human U937 cells at 50 uM after 24 hrs; assay type: functional, cell-based
How it was run: (§4)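 U937 cells treated at 50 µM for 24 h. Histones extracted with Triton buffer, then 0.2 M HCl overnight at 4 °C. 3–10 µg run on 15% SDS-PAGE and immunoblotted with anti-monomethyl-H3K4, monomethyl-H4R3 or dimethyl-H3R17 (1:500, overnight 4 °C), ECL detection. Loading controls: total H4 (H3K4), Ponceau Red (Arg marks).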

[13] = tested on: U-937; test: Inhibition of histone H4R3 methylation in human U937 cells at 50 uM after 24 hrs; assay type: functional, cell-based; how it was run: as §4
[14] = tested on: U-937; test: Inhibition of histone H3R17 methylation in human U937 cells at 50 uM after 24 hrs; assay type: functional, cell-based; how it was run: as §4
[15] = tested on: U-937; test: Inhibition of human p300/CBP in U937 cells at 50 uM assessed as histone H3 acetylation; assay type: cell-based
How it was run: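 Source was U937 nuclear extract (10 µg per assay) as p300/CBP HAT, with histone H3 substrate and compound at 50 µM or DMSO control for 90 min. Acetyl-H3 detected by indirect ELISA, quantified against acetylated H3 peptide standard curves, […].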

[16] = target: T3, NAD-dependent protein deacetylase sirtuin-1 (Homo sapiens) (UniProt Q96EB6); test: Inhibition of human SIRT1 at 25 uM
T3 sequence (whole entry): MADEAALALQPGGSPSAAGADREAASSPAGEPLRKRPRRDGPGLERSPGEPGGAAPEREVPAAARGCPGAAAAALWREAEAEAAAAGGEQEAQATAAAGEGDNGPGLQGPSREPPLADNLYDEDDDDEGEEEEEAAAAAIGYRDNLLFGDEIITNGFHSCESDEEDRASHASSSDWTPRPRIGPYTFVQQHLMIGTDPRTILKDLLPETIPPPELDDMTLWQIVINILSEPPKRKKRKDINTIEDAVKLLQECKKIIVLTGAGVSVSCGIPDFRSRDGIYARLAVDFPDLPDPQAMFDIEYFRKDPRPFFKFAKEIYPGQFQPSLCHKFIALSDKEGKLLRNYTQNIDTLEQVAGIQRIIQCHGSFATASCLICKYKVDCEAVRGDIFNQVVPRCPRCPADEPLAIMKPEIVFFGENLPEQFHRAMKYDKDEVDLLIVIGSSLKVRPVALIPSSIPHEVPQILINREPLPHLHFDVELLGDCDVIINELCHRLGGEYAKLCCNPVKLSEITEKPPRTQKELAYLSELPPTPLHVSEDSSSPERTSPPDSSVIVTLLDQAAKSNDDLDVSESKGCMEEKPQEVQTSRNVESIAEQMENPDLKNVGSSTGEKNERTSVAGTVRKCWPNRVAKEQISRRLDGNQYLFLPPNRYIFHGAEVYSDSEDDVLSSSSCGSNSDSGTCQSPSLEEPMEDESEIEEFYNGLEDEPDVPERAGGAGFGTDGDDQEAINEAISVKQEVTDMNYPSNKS
How it was run: (§5)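 Fluorescent two-stage assay. SIRT1 (1 U/well) or SIRT2 (5 U/well) with Fluor de Lys-SIRT1/2 substrate, NAD+ and compound at 25 µM, 37 °C for 2 h. Developer II containing nicotinamide then stopped the reaction and generated signal, read at ex 360/em 460 nm.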

[17] = target: T4, NAD-dependent protein deacetylase sirtuin-2 (Homo sapiens) (UniProt Q8IXJ6); test: Inhibition of human SIRT2 at 25 uM; how it was run: as §5
T4 sequence (whole entry): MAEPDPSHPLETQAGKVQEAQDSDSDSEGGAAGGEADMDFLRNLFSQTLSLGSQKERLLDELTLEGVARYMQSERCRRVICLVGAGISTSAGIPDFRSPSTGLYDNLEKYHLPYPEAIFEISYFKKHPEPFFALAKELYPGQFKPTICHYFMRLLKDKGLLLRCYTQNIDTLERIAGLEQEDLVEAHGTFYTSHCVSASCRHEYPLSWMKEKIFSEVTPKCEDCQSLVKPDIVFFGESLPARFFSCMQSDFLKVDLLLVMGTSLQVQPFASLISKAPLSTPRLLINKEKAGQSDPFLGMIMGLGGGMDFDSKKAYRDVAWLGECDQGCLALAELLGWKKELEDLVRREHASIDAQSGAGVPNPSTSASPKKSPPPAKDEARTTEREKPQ

COc1cc(/C=C/C(=O)CC(=O)/C=C/c2ccc(O)c(OC)c2)ccc1O [CURCUMIN]
Activity [1]: inactive | Activity [2]: 8.5% | Activity [3]: 25.3% | Activity [4]: 25%

O=C(/C=C/c1cc(Br)c(O)c(Br)c1)c1cccc(C(=O)/C=C/c2cc(Br)c(O)c(Br)c2)c1
Activity [5]: Active | Activity [2]: 42.6% | Activity [6]: 38.8% | pIC50 [7]: 5.00 | inhibition [8]: 60% | Activity [9]: Active | Activity [10]: Active | Activity [11]: Active | Activity [12]: Active | Activity [13]: Active | Activity [14]: Active | inhibition [15]: 83% | inhibition [16]: 73% | inhibition [17]: 48%
